Measured values published in ChEMBL document CHEMBL1122573, “Novel N-hydroxyguanidine derivatives as anticancer and antiviral agents” (J Med Chem, 1984).
Converted amounts (≈) assume the structure as drawn.

Assays:
Gallus gallus [1] = species: Gallus gallus; test: Compound dose that inhibits transformation of chick embryo fibroblasts by Rous sarcoma virus, after 15 hr of incubation was determined in vitro. Compound dose that causes 16 % inhibition was reported.; type: functional
Summary of the method: (§1)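 Focus-formation assay with Rous sarcoma virus Schmidt-Ruppin subgroup D on confluent secondary chicken fibroblast monolayers (5 × 10^5 cells/plate). Compounds in DMSO (final <1%) were serially diluted from 10^-2 to 10^-5 M solutions before addition. Infection was ~150–200 focus-forming units per dish for 15 h at 37 °C. A 0.9% agar overlay held the same compound dilutions and was re-fed at day 3. Foci were scored 7–10 days post-infection, with virus-only and drug-only controls.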

Gallus gallus [2] = species: Gallus gallus; test: Compound dose that inhibits transformation of chick embryo fibroblasts by Rous sarcoma virus, after 15 hr of incubation was determined in vitro. Compound dose that causes 50 % inhibition was reported.; type: functional; settings: read-out: ID50 (the source's name); summary of the method: as §1
Gallus gallus [3] = species: Gallus gallus; test: Compound dose that inhibits transformation of chick embryo fibroblasts by Rous sarcoma virus, after 15 hr of incubation was determined in vitro. Compound dose that causes 84 % inhibition was reported.; type: functional; summary of the method: as §1
L1210 [4] = test: Activity against cultured L1210 leukemic cells was determined in vitro, after 48 h of incubation. Compound dose that causes 16 % inhibition was reported; type: functional, Mus musculus
Summary of the method: (§2)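 L1210 cells in RPMI with 10% fetal calf serum, amino acids, vitamins and penicillin-streptomycin, seeded at 4.0–6.0 × 10^4 cells/mL in duplicate per concentration. At least six concentrations in 1:5 dilutions; 24–48 h humidified incubation under 5% CO2. Cells were counted with a Coulter counter, with untreated and Me2SO controls. ID values were derived by a previously described method.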

L1210 [5] = test: Activity against cultured L1210 leukemic cells was determined in vitro, after 48 hr of incubation. Compound dose that causes 50 % inhibition was reported; type: functional; settings: Mus musculus, L1210, 48 h; read-out: ID50 (the source's name); summary of the method: as §2
L1210 [6] = test: Activity against cultured L1210 leukemic cells was determined in vitro, after 48 hr of incubation. Compound dose that causes 84 % inhibition was reported; type: functional, Mus musculus; summary of the method: as §2
[7] = Compound dose that causes lethality by 50 %, was tested in mice; type: ADME, organism-based; settings: mouse, in vivo
Summary of the method: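 C57 Bl/6J mice, six per dose level. Drug was ground with an equal weight of acacia and suspended in saline, then dosed intraperitoneally by body weight.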

[8] = system: Moloney murine sarcoma virus; test: Compound was tested for 50% inhibitory dose against Moloney sarcoma virus; type: functional; settings: read-out: ID50 (the source's name)

SMILES | ID16 (Gallus gallus [1]) | IC50 (Gallus gallus [2]) | ID84 (Gallus gallus [3]) | ID16 (L1210 [4]) | IC50 (L1210 [5]) | ID84 (L1210 [6]) | LD50 [7] | IC50 [8]
Cc1ccsc1/C=N/N=C(/N)NO | 5.89 µM | 18.5 µM | 57.9 µM | 16.89 µM | 33.2 µM | 65.3 µM | – | –
N/C(=N/N=C/c1ccccn1)NO | 1.01 µM | 2.76 µM | 7.55 µM | 4.4 µM | 10.9 µM | 27 µM | 315 mg/kg | –
COc1cccc(/C=N/NC(=N)NO)c1 | 7.15 µM | 17.8 µM | 44.06 µM | 4.2 µM | 16 µM | 60.9 µM | – | –
Cc1cccc(/C=N/N=C(\N)NO)n1 | 36 µM | 114 µM | 361.3 µM | 19.76 µM | 42.1 µM | 89.6 µM | – | –
NC(/N=N/c1c(O)[nH]c2ccc(F)cc12)=N\O | 5.36 µM | 18.3 µM | 62.25 µM | 17.8 µM | 48.4 µM | 132 µM | – | –
N/C(=N\O)N/N=C/c1cccc(C(F)(F)F)c1 | 8.19 µM | 18.2 µM | 40.61 µM | 2.35 µM | 15.1 µM | 96.4 µM | – | –
N/C(=N\O)N/N=C/C1CCCCC1 | 9.11 µM | 23.4 µM | 60.4 µM | 9.34 µM | 21.2 µM | 48.4 µM | – | –
N/C(=N\O)N/N=C/c1cccs1 | 3.64 µM | 11.8 µM | 38.04 µM | 81.7 µM | 34.1 µM | 143 µM | – | –
CCCCOc1cccc(/C=N/N=C(\N)NO)c1 | 2.66 µM | 10.2 µM | 38.96 µM | 3 µM | 8.54 µM | 24.3 µM | – | –
CCCCCCOc1cccc(/C=N/N=C(\N)NO)c1 | 1.18 µM | 8.02 µM | 54.56 µM | 2.96 µM | 7.8 µM | 20.6 µM | – | –
N/C(=N\O)N/N=C/c1cccc(I)c1 | 0.9 µM | 3.45 µM | 13.33 µM | 4.07 µM | 12.5 µM | 38.5 µM | 190 mg/kg | –
N=C(NN)NO | 15.63 µM | 195 µM | 2438 µM | 57.1 µM | 126 µM | 311 µM | – | –
N=C(N)NO.O=S(=O)(O)O [HYDROXYGUANIDINE SULFATE] | 192.7 µM | 374 µM | 725.8 µM | 95.8 µM | 59.5 µM | 370 µM | – | –
N=C(N)NO [HYDROXYGUANIDINE] | – | – | – | – | – | – | – | 2 µg/mL (≈ 26.6 µM)
NC(=O)NO [HYDROXYUREA] | – | – | – | 1.99 µM | 60.6 µM | 181 µM | – | –
